# Screening data as filed in PubChem.
# Most compounds without a hit are left out; they make up all but 1.8% or so of the library.
# M5 PAM – human M5 muscarinic receptor positive allosteric modulators, primary screen, CHO-K1 cells, Fluo-8 calcium fluorescence; Muscarinic acetylcholine receptor M5 (Homo sapiens), P08912; CHO-K1 hM5, ACh EC20 PAM; 0% = ACh EC20, 100% = ACh EC100; activation, % at 3 µM; 360,000 tested, 0.3% active;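 active = activation above the run cutoff, the mean activation of all test compounds plus 3 SD, cut at about 18% in these data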
#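 System – CHO-K1 hM5 cells · Compound – 3 µM, single dose · Incubation – compound preincubation 140 s before EC20 acetylcholine addition · Technique – Fluo-8 calcium fluorescence · Measure – Max/basal fluorescence ratio as % of EC20–EC100 ACh window · Benchmarks – low control EC20 acetylcholine (0%), high control EC100 acetylcholine (100%) · Replication – singlicate, one well per test compound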
# M4 antag – human M4 muscarinic receptor antagonists, primary screen, CHO cells, Fluo-8 calcium fluorescence | Muscarinic acetylcholine receptor M4 (Homo sapiens), P08173 | CHO-hM4 cells, ACh EC80 | inhibition, % at 3 µM | 360,000 tested, 0.73% active | AID 624125, 2012;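 active = inhibition above its plate's cutoff, the mean inhibition of sample wells plus 3 SD, cut at about 27% in these data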;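 also: 0% = acetylcholine EC80 with DMSO and 100% = DMSO without agonist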
# Target sequence (P08173 whole entry, looked up): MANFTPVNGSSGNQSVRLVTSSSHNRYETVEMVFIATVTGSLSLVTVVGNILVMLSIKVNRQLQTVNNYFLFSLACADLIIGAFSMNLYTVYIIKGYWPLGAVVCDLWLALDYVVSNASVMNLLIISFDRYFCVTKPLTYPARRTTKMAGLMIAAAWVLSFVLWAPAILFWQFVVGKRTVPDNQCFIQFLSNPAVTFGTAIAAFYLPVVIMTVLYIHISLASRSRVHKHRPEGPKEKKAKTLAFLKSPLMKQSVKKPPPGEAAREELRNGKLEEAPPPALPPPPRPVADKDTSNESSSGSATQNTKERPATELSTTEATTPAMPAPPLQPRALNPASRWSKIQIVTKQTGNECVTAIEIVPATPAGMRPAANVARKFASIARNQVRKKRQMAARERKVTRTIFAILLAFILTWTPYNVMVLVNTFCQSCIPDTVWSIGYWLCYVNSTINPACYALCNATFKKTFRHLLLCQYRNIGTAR
# M4 ag – human M4 muscarinic receptor agonists, primary screen, CHO-K1 cells, Fluo-8 calcium fluorescence; Muscarinic acetylcholine receptor M4 (Homo sapiens), P08173; activation, % at 3 µM; 360,000 tested, 0.14% active; CHO-K1 hM4/Gqi5; vehicle 0%, full acetylcholine response 100%;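 active = activation above the run mean over all test wells plus 3 SD, cut at about 32% in these data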;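 also: peak over basal fluorescence ratio per well then scaled between controls; 0% = DMSO wells and 100% = acetylcholine at EC100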
# CHRM4 PAM – human M4 muscarinic receptor positive allosteric modulators, primary screen, CHO-K1 cells, Fluo-8 calcium fluorescence; Muscarinic acetylcholine receptor M4 (Homo sapiens), P08173; CHO-K1 hM4/Gqi5, ACh EC20; 0% = ACh EC20, 100% = maximal ACh; activation, % at 3 µM; 360,000 tested, 0.4% active; AID 624126, 2012;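 active = activation above its plate's cutoff, the mean activation of sample wells plus 3 SD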
# CHRM5 agonist – human M5 muscarinic receptor agonists, primary screen, CHO-K1 cells, Fluo-8 calcium fluorescence | Muscarinic acetylcholine receptor M5 (Homo sapiens), P08912 | CHO-K1 hM5 cells; 0% DMSO wells, 100% maximal acetylcholine response | activation, % at 3 µM | 360,000 tested, 0.19% active;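 active = activation above the run's mean over test compounds plus 3 SD, cut at about 23% in these data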;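 also: signal is peak over basal fluorescence ratio across the kinetic read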
# CHRM5 antagonist – human M5 muscarinic receptor antagonists, primary screen, CHO cells, Fluo-8 calcium fluorescence; Muscarinic acetylcholine receptor M5 (Homo sapiens), P08912; CHO-hM5 cells, ACh EC80; inhibition, % at 3 µM; 360,000 tested, 0.59% active; AID 624040, 2012;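 active = inhibition above a per-plate cutoff, the mean of that plate's test compounds plus 3 SD, cut at about 27% in these data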;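 also: 0% = acetylcholine EC80 with DMSO and 100% = DMSO without agonist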
# Numbers without * were called inactive.
SMILES,M5 PAM,M4 antag,M4 ag,CHRM4 PAM,CHRM5 agonist,CHRM5 antagonist
COc1cc(NC(=O)c2cc(Cl)ccc2Cl)ccc1-c1cc2ccccc2oc1=O,3,1,1,14,-1,-9
O=S(=O)(NC(CO)Cc1ccccc1)c1ccc(Br)cc1F (stereo not drawn),-4,-11,2,5,0,4
Cc1cccc(NC(=O)COC(=O)CN2C(=O)C3CCCCC3C2=O)c1C (stereo not drawn),-4,-9,2,8,1,2
CN1C(=O)c2ccccc2Sc2ccc(NC(=O)NC3CC3)cc21,38*,-19,3,9,3,16
O=C(Nc1ccc(F)cc1)c1nc(S(=O)(=O)Cc2ccccc2)ncc1Cl,-4,36*,1,-9,-4,25
CC(C)(C)c1ccc(-n2ncc3c2CCCC3NC(=O)C2(C(N)=O)CC2)cc1 (stereo not drawn),-13,16,12,-4,3,28*
O=C1c2ccccc2C(c2nnnn2Cc2ccccc2)N1Cc1cccc(F)c1 (stereo not drawn),-7,5,3,-1,-3,14
COc1ccc(-c2cc(C(=O)N3CCN(c4ccccc4O)CC3)c3ccccc3n2)cc1,-35,29*,24,-11,2,18
Cc1cc(/C=C(\C#N)C(N)=O)c(C)n1-c1ccc(N2CCOCC2)c([N+](=O)[O-])c1,-6,7,23,-1,29*,10
COc1cc(OC)cc(C(=O)Nc2ccccc2C(=O)NCc2cccnc2)c1,-8,-1,14,-11,-3,28*
CCN(CC)S(=O)(=O)c1ccc(N2CCOCC2)c(NC(=O)c2ccc(F)cc2)c1,-11,2,16,-4,5,6
COC(=O)c1sccc1S(=O)(=O)Nc1ccc(C(O)(C(F)(F)F)C(F)(F)F)cc1,-20,63*,133*,-17,69*,27
CCN(CC(=O)Nc1ccc(OC)cc1)C(=O)Cc1coc2cc(C)c(C)cc12,-8,1,6,2,0,9
O=C(O)c1cc(S(=O)(=O)N2CCN(C(=O)c3ccco3)CC2)c(Cl)cc1Cl,-1,-30,2,14*,-5,0
COCCCNC(=O)/C(C#N)=C/c1c(N2CCN(c3ccc(OC)cc3)CC2)nc2c(C)cccn2c1=O,-10,-7,11,-12,-2,31*
COc1cc(/C=N/NC(=O)c2nc3ccccn3c2C)cc(OC)c1O,19*,-2,1,-4,2,-4
CSc1ccc(S(=O)(=O)N(CC(=O)NN=C2CCN(C)CC2)c2ccc(C)cc2)cc1,23*,-8,2,17,5,-4
CN(C)CCC=C1c2ccccc2CCc2ccccc21,-19,95*,3,-17,0,99*
COC(=O)C(NC(=O)C(CC(C)C)NC(=O)C1CCC(C)CC1)C(C)C (stereo not drawn),36*,4,0,-1,2,36*
CN(C)CC(=O)N[C@@H]1CC[C@@H](CC(=O)NCCN2CCCCC2)O[C@@H]1CO,20*,-9,1,3,0,-18
O=C(NCCN1CCOCC1)N1c2ccccc2Sc2ccccc21,-29,38*,1,-15,-13,59*
CC(C)(C#CCN1CCCCC1)OCCOC(c1ccccc1)c1ccccc1,-19,97*,-4,-42,-8,30*
CCCCCCCN1C(N(C)C)=NC[C@@H]1Cc1ccccc1,-2,32*,3,-14,-11,9
Cc1ccc(C(=O)NC(=S)NNC(=O)c2ccccc2)cc1,-23,-2,87*,-19,40*,13
O=C(Nc1c(C(=O)N2CCC(N3CCCCC3)CC2)oc2ccccc12)c1ccc(F)cc1,5,-1,1,-1,-8,4
SMILES,M5 PAM,M4 antag,M4 ag,CHRM4 PAM,CHRM5 agonist,CHRM5 antagonist
COCCN(C(=O)COC(=O)c1ccc(C)s1)c1c(N)n(Cc2ccccc2)c(=O)[nH]c1=O,-3,5,1,4,0,19
Cc1ccccc1OCCNCC(C)O (stereo not drawn),28*,-12,2,12,7,11
CCN(CC)CCSC(=O)C(c1ccccc1)c1ccccc1,-19,96*,1,-17,-2,99*
O=C(CSc1nnc(CNC(=O)c2cccs2)o1)Nc1ccc(Cl)cc1,-6,-7,6,-1,-2,14
CC(C)(C)OC(=O)C[C@H]1C/C=C\C[C@H](CC(=O)N[C@@H](CO)Cc2ccccc2)C(=O)N[C@H](C(C)(C)C)COC1=O,1,-11,5,6,-1,-10
C/C=C(/C)C(=O)OC1CC(C)(C)C[C@H]2C3=CC[C@@H]4[C@@]5(C)CCC(O[C@@H]6O[C@@H](C(=O)O)[C@@H](O)C(O[C@@H]7OC[C@H](O)[C@@H](O)[C@@H]7O[C@@H]7OC(CO)C(O)[C@@H](O)[C@@H]7O)C6O[C@@H]6OC(CO)C(O)C(O)C6O)[C@@](C)(CO)[C@@H]5CC[C@]4(C)[C@]3(C)CC(O)[C@@]12CO (stereo partly drawn),-6,26,75*,20,-3,10
NC(=Nc1ccccc1)Nc1ccccc1,-23,60*,124*,-19,41*,1
O=C1CCC([N+](=O)[O-])C(c2ccccc2C(F)(F)F)N1 (stereo not drawn),0,-1,1,3,-2,10
COC(=O)C1=C(C)OC(N)=C(C#N)C1c1cc2cc(C)ccc2nc1Cl (stereo not drawn),-19,8,22,-9,26*,23
CCn1nc(C(=O)OCc2c(C)noc2C)c2ccccc2c1=O,56*,-2,0,6,-6,8
O=C(O)c1cccc2c1-c1ccccc1/C2=N\Nc1ccccc1,3,-8,1,1,-3,1
Nc1ncnc2c1ncn2[C@@H]1O[C@H](CNCc2cccc(C#Cc3ccccc3)c2)[C@@H](O)[C@H]1O,-7,0,-1,-2,0,12
CC(=O)OCC(=O)[C@@]1(O)CC[C@H]2[C@@H]3CCC4=CC(=O)C=C[C@]4(C)[C@@]3(Cl)[C@@H](Cl)C[C@@]21C,-18,3,0,3,43*,9
COc1ccccc1N1CCN(c2nccc(C)n2)CC1,2,-7,0,4,4,-2
CC(C)(C)OC(=O)[C@H](Cc1ccccc1)NC(=O)c1ncn2c1c(=O)[nH]c1ccc(Br)cc12,2,-4,1,5,1,-7
O=C(O)c1ccc(NC(=S)NC(=O)c2cccc(COc3ccccc3)c2)cc1,-5,-9,0,-2,2,12
CN(CCCn1ccc(NC(=O)OCc2ccccc2)nc1=O)Cc1ccco1,0,3,0,-2,-1,1
